Yeast lifespan up = compounds extending yeast replicative lifespan, primary screen, S. cerevisiae, OD615; S. cerevisiae growth with nicotinamide; deaD strain in restrictive glucose medium; inhibition of the nicotinamide effect, % at 10 µM; actives 0.68% (n = 130,000);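 active = inhibition above a set limit, placed 3 SD over the median of all compounds, cut at about 26% in these data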;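 note: 0% = nicotinamide-treated wells and 100% = cells grown without nicotinamide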
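assay system = DeaD-strain S. cerevisiae | buffer or medium = restrictive glucose medium | reagent = 1.5 mM nicotinamide | compound = 10 µM single point, 0.25% DMSO | incubation = 48 h compound exposure at 30 °C, humidified | signal = OD615 measurement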
RAM inhibit = inhibitors of the yeast RAM network, primary screen, dse1pr::URA3 reporter, 5-FOA selection | S. cerevisiae dse1pr::URA3 reporter, 5-FOA growth OD615, 2 d; analog-sensitive cbk1-as2 kinase mutant strain | inhibition, % at 50 µM | AID 868, 2007 | actives 1.8% (n = 190,000);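 active = inhibition above a set limit, 3 SD over mean compound inhibition, cut at about 8.4% in these data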;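 note: 0% = DMSO-only wells with no growth and 100% = 10 µM 1-NA-PP1 full growth; inhibition rescues growth on 5-FOA so higher OD means more RAM inhibition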
sdo1 growth = growth rescue of sdo1-depleted yeast, primary screen, S. cerevisiae, bone marrow failure model; S. cerevisiae sdo1-depleted JHY4D growth rescue, OD600 30 h; hits give high values; pdr5 snq2 efflux-pump mutant strain; z-score at 10 µM; actives 0.21% (n = 140,000); AID 817, 2007;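 active = z-score above 3 at both the 24 hr and the 30 hr optical density reads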;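 note: z-score against mean and SD of all compound wells on the same plate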
BB579 growth dn = growth inhibitors of yeast BB579 in restrictive medium, primary screen, yeast lifespan-shortening project, S. cerevisiae | OD615, 48 h | inhibition, % at 10 µM | actives 0.51% (n = 140,000);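 active = inhibition above a set limit, 3 SD over the mean compound inhibition, cut at about 44% in these data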
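Assay system: S. cerevisiae DeaD strain BB579 yeast. Medium: CSMM-D restrictive synthetic medium containing dextrose (glucose). Times: 4 h cell preincubation, 48 h compound exposure, 30 °C humidified. Signal: OD615 turbidity measurement. Benchmarks: positive control amphotericin B 10 µg/mL.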
Starred values were filed as active, the others as inactive; x = no result shown; [ ] = remark or other dose. The list is not random: actives were taken first. Their share in the collection is about 2.7%.

SMILES	Yeast lifespan up	RAM inhibit	sdo1 growth	BB579 growth dn
CCOc1ccc(-c2nc(C#N)c(NCc3ccc4c(c3)OCO4)o2)cc1	-2.2	10.7*	0.14	-16.1
O=C(O)c1ccc2c(c1)N(Cc1ccccc1F)C(=O)c1ccccc1S2=O (stereo not drawn)	-3.5	2.2	0.69	-69.3
Cc1ccc(CN2C(=O)CNC2=S)cc1	x	4.2	x	x
CC(=O)NCCn1c(SCc2cc(=O)n3cc(Cl)ccc3n2)nc2ccccc2c1=O	-8.8	10.9*	-0.01	-27.6
CCOC(=O)CC(NC(=O)Cn1nnc(-c2ccccc2F)n1)c1ccc(OC)cc1 (stereo not drawn)	x	9.7*	x	x
Cn1c(=O)c2c(nc(NC3CCCCC3)n2CC(O)COc2ccccc2)n(C)c1=O (stereo not drawn)	-5.1	0.5	-0.9	-32.8
O=C(COC(=O)/C=C/c1cccc(C(F)(F)F)c1)NCc1ccc(F)cc1	-5.1	1.3	0.24	-18.2
O=C(OCn1ncc(Br)c(Br)c1=O)c1ccc(F)cc1	-11.4	-0.7	-2.75	91.2*
Cc1onc(-c2ccccc2)c1C(=O)NC(=S)NNC(=O)c1ccc(O)cc1O	0.1	1.1	-0.41	80.1*
CCCCCCNC(=O)C(C#N)c1nc2ccccc2nc1N1CCOCC1 (stereo not drawn)	-9.4	9.7*	-0.9	-43.7
CN(c1ccccc1C(=O)NCC1CCCO1)S(C)(=O)=O (stereo not drawn)	-5.5	-0.4	0.56	-77.2
CCOC(=O)c1sc2nc(CC(=O)OC)nc(NCc3ccco3)c2c1C	-14.6	10.7*	-1.16	-39.5
COc1cc(OC)cc(-c2nnc(SCC(=O)N3CCCCC3)o2)c1	-6.0	0.1	-1.34	-63.1
CCn1ncc(C2=NOC(C(=O)Nc3c(C)n(C)n(-c4ccccc4)c3=O)C2)c1C (stereo not drawn)	-10.9	1.1	0.28	48.3*
COc1ccc2c(c1)[nH]c1c(Cl)ncnc12	-9.5	-1.9	0.98	61.2*
CCOC(=O)C1C(=O)C(C(C)=O)C(=O)CC1CC(C)SCC (stereo not drawn)	93.4*	-2.1	0.01	-50.0
COc1ccc(-c2cc3nc(C)cc(N4CC(C)CC(C)C4)n3n2)cc1 (stereo not drawn)	x	1.4	-2	71.4*
CS(=O)(=O)N1CCN(c2ccc(NC(=O)c3ccc(Br)o3)cc2)CC1	-18.0	0.1	0.6	-33.2
COc1ccccc1NS(=O)(=O)c1cc([N+](=O)[O-])ccc1N/N=C/c1c[nH]c2ccccc12	-1.1	10.1*	-2.23	5.4
COc1ccc(OCC(=O)NNC(=O)c2cccc(S(=O)(=O)N(C)C)c2)cc1	30.9*	-0.2	0.69	-26.3
Cc1ccc(N2OC3C(=O)NC(=O)C3C2c2ccco2)cc1 (stereo not drawn)	-3.1	0.8	0.8	-26.1
Cc1ccc(S(=O)(=O)N2CCN(C3CC(=O)N(Cc4ccccc4)C3=O)CC2)cc1C (stereo not drawn)	-12.2	2.3	-0.9	-32.1
O=C(Nc1ccc2nc3n(c(=O)c2c1)CCCC3)c1cccc([N+](=O)[O-])c1	3.2	8.8*	0.37	-22.3
COc1ccc(CN(C(=O)Cn2nnc(-c3ccc(C)o3)n2)C(C(=O)NCC2CCCO2)c2ccco2)cc1 (stereo not drawn)	x	9.1*	x	x
Clc1ccc(N/N=C/c2ccncc2)cc1Cl	-11.7	-0.2	-2.1	49.3*
SMILES	Yeast lifespan up	RAM inhibit	sdo1 growth	BB579 growth dn
COCCCNC(=O)C1CC(=O)OC1c1ccc(OC)c(OC)c1 (stereo not drawn)	-6.4	1.4	-0.07	-21.6
C/C(=N/NC(=O)C1CC1(c1ccccc1)c1ccccc1)c1cccs1 (stereo not drawn)	5.3	1.3	-1.53	-42.3
O=C(COC(=O)c1ccc2c(c1)OCO2)Nc1nc(-c2ccccc2)cs1	x	4.2	x	x
COc1ccccc1N(C)S(=O)(=O)c1ccc(Cl)c(C(=O)OCc2c(C)noc2C)c1	x	11*	x	x
N#CCCn1nc(-c2ccccc2)cc1Nc1ccccc1NC(=O)C(F)(F)F	-0.1	4.1	0.43	-35.2
Cn1c(=O)[nH]c(=O)c2c1nc(N1CCCCCC1)n2CCCSc1nnnn1-c1ccccc1	-3.1	2.8	-0.75	7.4
Clc1ccc(N/N=C/c2cccnc2)cc1	-6.8	-1.9	-2.02	65.6*
Cc1ccc(NC(=O)COC(=O)CCC(=O)c2cccs2)c(C)c1	x	4.2	x	x
CN(NC(=O)c1ccc(Cl)cc1Cl)C1=NS(=O)(=O)c2ccccc21	x	4.7	x	x
CCOc1cc(Br)c(Br)c(C=Nc2ccc(NC(C)=O)cc2)c1O	48.9*	-0.8	-0.37	-13.0
Cc1ccc(C(=O)NN2C(=O)/C(=C/c3cn(C)c4ccccc34)SC2=S)cc1	3.4	6.3	-0.56	-19.8
CCOC(=O)c1[nH]c2ccc(OCC)cc2c1NC(=O)CN1CCC2(CC1)OCCO2	57.0*	1.8	-0.19	-65.2
CCc1c(C(=O)NCCc2ccc(OC)c(OC)c2)[nH]c(C)c1C(C)=O	47.4*	-0.3	0.01	-28.1
CC(C)c1ccc(C(=O)Nc2ccc(N3CCOCC3)cc2)cc1	4.8	4.0	-0.03	-20.3
COC(=O)c1sccc1-c1ccc(C(=O)Nc2cccc(Cl)c2)o1	-10.2	9.8*	-1.7	-44.4
COc1ccc(C)cc1NC(=O)COC(=O)Cc1ccc(-c2ccccc2)cc1	-2.5	9.6*	-1.01	-3.4
CCOc1ccc(/C=C/C(=O)c2c(O)c3ccccc3oc2=O)cc1	80.3*	2.9	0.05	-71.3
O=c1cc(O)c2c(=O)n(C3CCCCC3)c3ccccc3c2o1	30.9*	2.0	-1.34	-26.8
Cc1ccc(NC(=O)Nc2nc(-c3ccc(C)s3)cs2)cc1	87.5*	2.1	-0.4	-17.0
COc1ccc2[nH]c3c(=O)n4c(nc3c2c1)SCCC4	x	6.1	x	x
CSc1n[nH]c(NCc2ccccc2)n1	3.8	2.1	0.52	-55.1
Cc1cccc(N2C(=O)CC(Sc3ccccc3C(=O)O)C2=O)c1 (stereo not drawn)	7.5	1.1	1.52	-28.5
CCn1c(/C=C/c2c(C)[nH]c3ccccc23)nc2ccccc2c1=O	0.4	7.4	-0.76	-14.7
COc1cccc(OCC(O)CN2CCC(C)CC2)c1 (stereo not drawn)	-3.6	1.8	0.2	18.5
COc1cccc(OC)c1OCCNCCO	-11.9	-1.1	0.54	-13.2
SMILES	Yeast lifespan up	RAM inhibit	sdo1 growth	BB579 growth dn
CCn1c(/C=C/c2c[nH]c3ccccc23)nc2ccccc2c1=O	x	5.8	x	x
O=C(c1cccc(S(=O)(=O)N2CCCCCC2)c1)N1CCN(c2ccccc2)CC1	x	2.6	x	x
O=C1NCCCC1C(=O)N/N=C/c1cccc(O)c1 (stereo not drawn)	-1.3	-0.1	-0.06	100.4*
CCOc1cccc(C(=O)NC(=S)Nc2ccc(N3CCCC3)cc2)c1	-8.9	10.5*	0.26	-83.0
CCOC(=O)c1cc(-c2ccc(OC)cc2)n(CCC(=O)NCCN2CCC(C)CC2)c1C	x	-0.3	x	x
Cc1ccc(S(=O)(=O)N2CCCCC2C(=O)NCc2ccco2)cc1 (stereo not drawn)	-6.8	0.1	0.2	-60.9
CCN1CCCC1CNCC(O)COc1ccc(C(C)(C)C)cc1C (stereo not drawn)	x	1.0	x	x
CCOC(=O)Cn1c(=O)oc2cc(S(=O)(=O)NC3CCCc4ccccc43)ccc21 (stereo not drawn)	-3.2	2.7	0.88	-11.8
COC(=O)Cn1c(=NC(=O)c2nc3ccccc3s2)sc2cc(S(N)(=O)=O)ccc21	1.6	8.6*	-0.63	-37.1
C/C(=N\NC(=O)C1CC1)c1cccs1	27.2*	3.4	0.19	-51.5
